Key:
Glutamate NMDA receptor [1] = assay: Displacement of [3H]CPP from rat synaptic membrane glutamate NMDA receptor
Mus musculus = assay: Functional NMDA antagonist activity was confirmed in vivo in mice (intraperitoneally) using an NMDA-induced lethality assay
Glutamate NMDA receptor [2] = assay: Affinity for the NMDA receptor site was assessed by its ability to displace [3H]TCP from its binding site in rat brain; type: tissue-based
Outline: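 Rat whole-brain crude synaptic membranes, resuspended in ice-cold 5.0 mM Tris HCl pH 7.4. Triplicate incubation 1 h at 25 °C with 2.5 nM [³H]TCP, 3 µM L-glutamate and 1 µM glycine. Nonspecific binding defined with 100 µM MK-801. Filtration on PEI-presoaked glass fiber filters, then scintillation counting. IC50 with 95% confidence limits from 5-10 concentrations.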

[3] = biological target: T1, Glutamate NMDA receptor (Rattus norvegicus) (UniProt P35439+Q00959+Q00960+Q00961+Q62645+Q8VHN2+Q9R1M7); assay: Affinity for the NMDA receptor site was assessed by the ability to displace [3H]CPP from its binding site in rat synaptic membranes at a concentration of 100 uM; type: cell membranes
Outline: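 Rat whole-brain crude synaptic membranes (Triton X-100 treated, frozen), in 50 mM Tris HCl pH 7.6, 0.2-0.5 mg protein. Triplicate incubation 15 min at 23 °C with 8 nM [³H]CPP. Nonspecific binding defined with 1.0 mM NMDA. Bound ligand separated by centrifugation at 48000g, then scintillation counting. Percent inhibition reported at 100 µM.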

[4] = biological target: T1, Glutamate NMDA receptor (Rattus norvegicus); assay: Affinity for the NMDA receptor site was assessed by its ability to displace [3H]TCP from its binding site in rat brain at a concentration of 100 uM; type: tissue-based
Rattus norvegicus [5] = species: Rattus norvegicus; assay: Effect on the volume of infarcted brain tissue in rat; type: functional
Outline: (§1)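 Male Fisher-344 rats under isoflurane, with permanent occlusion of the distal MCA plus the ipsilateral common carotid; body temperature held at 37 °C. Single iv tail-vein bolus of 3 mg/kg in 0.9% NaCl, given 5 min post-occlusion. At 24 h, cresyl violet-stained forebrain sections were taken at 400 µm intervals. Infarct volume by image analysis, mean ± SE, n=27-28 per group.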

Rattus norvegicus [6] = species: Rattus norvegicus; assay: Effect on the decrease in volume of infarcted brain tissue in rat; type: functional; outline: as §1
[7] = Mus musculus, ip, read-out: ED50

Compound | IC50 (Glutamate NMDA receptor [1]) [µM] | ED50 (Mus musculus; [7]) [mg/kg] | inhibition [3] [%] | inhibition [4] [%] | further results
NC(CCc1nc2ccccc2n1CP(=O)(O)O)C(=O)O (stereo in doubt; 10) | 5.2 | – | – | – | –
NC(CCCCCP(=O)(O)O)C(=O)O (stereo not given) [AP-7] | – | 37.6 | – | – | –
NC(Cc1nc2ccc(Cl)cc2n1CP(=O)(O)O)C(=O)O (single isomer, unassigned; (-)) | 0.022 | 2.56 | – | – | IC50 (Glutamate NMDA receptor [2]): 13.6 µM
NC(Cc1nc2cc(Br)ccc2n1CP(=O)(O)O)C(=O)OCc1ccccc1 (stereo not given) | 0.056 | 0.47 | – | – | IC50 (Glutamate NMDA receptor [2]): 15.5 µM
NC(Cc1nc2c(Cl)cccc2n1CP(=O)(O)O)C(=O)O (single isomer, unassigned; (-)) | – | – | 81 | – | –
NC(Cc1nc2ccccc2n1CCP(=O)(O)O)C(=O)O (single isomer, unassigned; (-)) | – | – | 39 | 9.5 | –
NC(Cc1nc2cc(C(F)(F)F)ccc2n1CP(=O)(O)O)C(=O)O (stereo not given) | 0.75 | – | – | 40 | –
NC(Cc1nc2ccccc2n1CP(=O)(O)O)C(=O)O (stereo in doubt; 8) [listing 1 of 2 here] | – | – | – | – | ED50 (Mus musculus): 7.91 mg/kg
O=C(O)C1CN(CCCP(=O)(O)O)CCN1 (stereo not given) | – | 1 | – | – | –
NC(Cc1nc2cccc(Cl)c2n1CP(=O)(O)O)C(=O)O (single isomer, unassigned; (-)) | – | – | 73 | 28.1 | –
N[C@H](Cc1nc2cc(Cl)ccc2n1CP(=O)(O)O)C(=O)O | 0.0071 | 0.13 | – | – | Volume (Rattus norvegicus [5]): 51.3 mm**3; IC50 (Glutamate NMDA receptor [2]): 0.72 µM; Decrease (Rattus norvegicus [6]): 45%
NC(Cc1nc2cc(Cl)c(Cl)cc2n1CP(=O)(O)O)C(=O)O (single isomer, unassigned; (-)) | 0.018 | 2.58 | – | – | –
NC(CCc1nc2ccccc2n1CP(=O)(O)O)C(=O)O (single isomer, unassigned; (-)) | 6.8 | – | – | – | –
NC(Cc1nc2ccccc2n1CC(=O)O)C(=O)O (single isomer, unassigned; (-)) | – | – | 30 | 9.5 | –
NC(Cc1nc2ccccc2n1CP(=O)(O)O)C(=O)O (stereo in doubt; 8) [listing 2 of 2 here] | – | – | 30 | 29.1 | –
NC(Cc1nc2cc(Cl)ccc2n1CP(=O)(O)O)C(=O)OCc1ccccc1 (stereo not given) | 0.15 | – | – | – | IC50 (Glutamate NMDA receptor [2]): 46.5 µM
NC(Cc1nc2ccccc2n1CP(=O)(O)O)C(=O)O (single isomer, unassigned; (-)) | 0.077 | – | – | – | IC50 (Glutamate NMDA receptor [2]): 11.1 µM; ED50 (Mus musculus): 2.04 mg/kg
O=C(O)[C@@H]1C[C@H](CP(=O)(O)O)CCN1 [SELFOTEL] | – | 0.6 | – | – | –
NC(Cc1nc2cc(Cl)c(Cl)cc2n1CP(=O)(O)O)C(=O)O (single isomer, unassigned; (+)) | 1 | – | – | – | –
Cc1cc2nc(CC(N)C(=O)O)n(CP(=O)(O)O)c2cc1C (single isomer, unassigned; (-)) | – | – | 99.7 | 88.5 | –
CCOC(=O)C(N)Cc1nc2ccccc2n1CP(=O)(O)O (single isomer, unassigned; (-)) | – | – | 61 | 0 | –

— ChEMBL document CHEMBL1134686, “Design, synthesis, SAR, and biological evaluation of highly potent benzimidazole-spaced phosphono-alpha-amino acid competitive NMDA antagonists of the AP-6 type” (J Med Chem, 2001)
